For one test, the species on record is Homo sapiens. The test is described as follows: Inhibition of MEK/ERK1 (unknown origin) using MBP/[gamma-32P]ATP as substrate after 10 mins by scintillation counting. In outline:
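Compound at 10–150 μM in MOPS pH 7.2 buffer with β-glycerophosphate, EGTA, orthovanadate and DTT. [γ-32P]ATP at 10 μCi/reaction, 10 min at 30°C. Phosphorylated MBP was captured on P81 paper and counted by scintillation. Run in quadruplicate and given as % of no-compound control.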

A further test relates to NIH3T3. The test is described as follows: Cytotoxicity against mouse NIH/3T3 cells by crystal violet assay. Format: cell-based. In outline: (§1)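 Parental NIH-3T3 fibroblasts and Ha-Ras-transfected RAS-3T3 cells were grown in DMEM with 10% FBS, […] and antibiotic-antimycotic at 37°C in 5% CO2. Growth retardation/cytotoxicity was read by crystal violet staining. Compounds came from 10 mM DMSO stocks.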

A short description of test [1]: Cytotoxicity against mouse RAS-3T3 cells by crystal violet assay. Format: functional, cell-based. The following applies: NIH3T3. In outline: as §1
Test [2] deals with Fibroblast growth factor receptor 2 (Homo sapiens) (UniProt P21802). The test is described as follows: Inhibition of FGFR2 (unknown origin) at 10 uM. The procedure, abridged:
(§2)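 ADP-Glo luminescent kinase assay. Inhibitor at 10 μM was preincubated with kinase (1 ng) for 10 min at 25°C. Substrate (10–60 μM) and ATP (25 μM) were then added and the mix incubated 1 h at 24°C. ADP-Glo reagent was added for 40 min, then detection reagent for 30 min, and luminescence was read. Activity is given as % of uninhibited kinase. Mean ± SD of 2 independent experiments.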

Test [3] relates to RAS-3T3. As to the kind of experiment: Inhibition of MEK-mediated ERK1/2 phosphorylation in mouse RAS-3T3 cells at 40 uM by Western-blot analysis. The class given is cell-based. The procedure, abridged: (§3)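 RAS-3T3 cells were starved overnight in 2% FBS, then given 10% FBS medium with compound for 4 h. Cells were lysed in Triton X-100/Tris/EDTA/NaCl buffer with protease inhibitors. 50 μg of protein was run on 10% SDS-PAGE and blotted to nitrocellulose, with loading checked by Ponceau. Blots were probed with anti-pERK and anti-total ERK antibodies and detected by HRP chemiluminescence. Untreated cells were controls.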

The target in test [4] is T1, Aurora kinase A (Homo sapiens) (UniProt O14965).
T1 sequence (whole entry): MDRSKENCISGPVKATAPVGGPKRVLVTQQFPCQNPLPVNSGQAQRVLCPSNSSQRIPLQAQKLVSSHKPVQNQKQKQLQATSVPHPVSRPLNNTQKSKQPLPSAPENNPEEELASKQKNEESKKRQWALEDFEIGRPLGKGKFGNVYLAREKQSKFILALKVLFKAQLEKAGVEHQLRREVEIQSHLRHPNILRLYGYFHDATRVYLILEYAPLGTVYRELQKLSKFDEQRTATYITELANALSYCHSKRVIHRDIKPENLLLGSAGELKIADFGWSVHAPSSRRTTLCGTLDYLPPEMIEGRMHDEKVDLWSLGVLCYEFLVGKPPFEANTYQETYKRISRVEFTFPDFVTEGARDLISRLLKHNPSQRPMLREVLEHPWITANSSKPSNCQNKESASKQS
The test is described as follows: Inhibition of aurora-A (unknown origin) at 10 uM. In outline:
as §2

In test [5] the target is TRAF2 and NCK-interacting protein kinase (Homo sapiens) (UniProt Q9UKE5). As to the kind of experiment: Inhibition of TNIK (unknown origin) at 10 uM. The procedure, abridged: as §2
Test [6] has as its target Mitogen-activated protein kinase 3 (Homo sapiens) (UniProt P27361). As to the kind of experiment: Competitive inhibition of activated ERK1 (unknown origin) using […] as substrate. In outline:
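Activated pERK1 (20 ng) with inhibitor held at 5 μM and MBP varied from 0.2 to 200 μg per reaction. Non-radioactive ATP at 0.2 μM. Remaining ATP was measured by luciferase luminescence, and activity was taken from ATP consumption. Controls lacked inhibitor but had matching MBP amounts. Mean ± SD from 3 independent experiments.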

The target in test [7] is Receptor-type tyrosine-protein kinase FLT3 (Homo sapiens) (UniProt P36888). The test is described as follows: Inhibition of FLT3 (unknown origin) at 10 uM. In outline:
as §2

Test [8] deals with Tyrosine-protein kinase JAK2 (Homo sapiens) (UniProt O60674). The test is described as follows: Inhibition of JAK2 (unknown origin) at 10 uM. In outline: as §2
The target of test [9] is Insulin-like growth factor 1 receptor (Homo sapiens) (UniProt P08069). The test is described as follows: Inhibition of IGF1R (unknown origin) at 10 uM. In outline:
as §2

The target in test [10] is Mitogen-activated protein kinase 3 (Homo sapiens) (UniProt P27361). The test is described as follows: Inhibition of activated ERK1 (unknown origin) using […] as substrate. The procedure, abridged:
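Activated pERK1 (20 ng) with MBP (20 μg) and compound at final 0.05–5 μM. Non-radioactive ATP at 0.2 μM. Residual ATP was measured by luciferase luminescence, and relative activity was derived from ATP consumption versus compound-free control. Mean ± SD from 3 independent experiments.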

The subject of test [11] is RAS-3T3. As to the kind of experiment: Inhibition of MEK in mouse RAS-3T3 cells assessed as effect on unphosphorylated ERK1/2 at 40 uM by Western-blot analysis. The class given is cell-based. In outline:
as §3

Test [12] addresses Tyrosine-protein kinase BTK (Homo sapiens) (UniProt Q06187). As to the kind of experiment: Inhibition of BTK (unknown origin) at 10 uM. The procedure, abridged:
as §2

In test [13] the target is T2, Tyrosine-protein kinase JAK3 (Homo sapiens) (UniProt P52333).
T2 sequence (whole entry): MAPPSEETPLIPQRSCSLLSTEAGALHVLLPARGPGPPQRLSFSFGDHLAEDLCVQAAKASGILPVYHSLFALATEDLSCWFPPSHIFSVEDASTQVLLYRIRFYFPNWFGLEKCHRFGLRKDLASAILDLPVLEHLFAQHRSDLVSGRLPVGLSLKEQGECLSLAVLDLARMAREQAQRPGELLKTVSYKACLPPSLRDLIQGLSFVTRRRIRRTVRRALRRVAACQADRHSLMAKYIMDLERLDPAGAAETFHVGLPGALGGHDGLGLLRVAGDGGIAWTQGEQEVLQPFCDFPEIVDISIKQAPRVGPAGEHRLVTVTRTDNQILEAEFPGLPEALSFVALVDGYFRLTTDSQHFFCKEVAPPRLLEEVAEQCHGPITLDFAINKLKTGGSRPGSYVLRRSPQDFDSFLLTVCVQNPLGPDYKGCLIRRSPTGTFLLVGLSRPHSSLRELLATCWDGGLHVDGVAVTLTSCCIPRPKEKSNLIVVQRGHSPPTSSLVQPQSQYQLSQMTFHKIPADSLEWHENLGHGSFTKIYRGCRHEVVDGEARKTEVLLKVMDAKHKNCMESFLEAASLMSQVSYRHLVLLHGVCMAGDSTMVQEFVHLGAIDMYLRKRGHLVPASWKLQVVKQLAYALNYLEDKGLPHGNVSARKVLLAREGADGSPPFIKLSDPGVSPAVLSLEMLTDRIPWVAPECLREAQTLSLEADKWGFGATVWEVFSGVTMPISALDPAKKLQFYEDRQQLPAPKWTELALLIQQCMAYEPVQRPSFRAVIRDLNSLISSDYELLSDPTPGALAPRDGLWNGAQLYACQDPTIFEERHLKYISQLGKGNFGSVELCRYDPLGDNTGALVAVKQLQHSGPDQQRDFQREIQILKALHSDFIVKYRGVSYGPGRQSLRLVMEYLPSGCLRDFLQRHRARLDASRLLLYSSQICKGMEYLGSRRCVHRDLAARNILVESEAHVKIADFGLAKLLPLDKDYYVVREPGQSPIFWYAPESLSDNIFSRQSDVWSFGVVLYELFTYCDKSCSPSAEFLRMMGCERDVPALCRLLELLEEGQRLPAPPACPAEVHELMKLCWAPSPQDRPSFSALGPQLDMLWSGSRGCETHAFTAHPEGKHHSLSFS
The test is described as follows: Inhibition of JAK3 (unknown origin) at 10 uM. In outline:
as §2

The target in test [14] is Epidermal growth factor receptor (Homo sapiens) (UniProt P00533). The test is described as follows: Inhibition of EGFR (unknown origin) at 10 uM. In outline: as §2
Epidermal growth factor receptor (Homo sapiens), sequence (P00533 whole entry): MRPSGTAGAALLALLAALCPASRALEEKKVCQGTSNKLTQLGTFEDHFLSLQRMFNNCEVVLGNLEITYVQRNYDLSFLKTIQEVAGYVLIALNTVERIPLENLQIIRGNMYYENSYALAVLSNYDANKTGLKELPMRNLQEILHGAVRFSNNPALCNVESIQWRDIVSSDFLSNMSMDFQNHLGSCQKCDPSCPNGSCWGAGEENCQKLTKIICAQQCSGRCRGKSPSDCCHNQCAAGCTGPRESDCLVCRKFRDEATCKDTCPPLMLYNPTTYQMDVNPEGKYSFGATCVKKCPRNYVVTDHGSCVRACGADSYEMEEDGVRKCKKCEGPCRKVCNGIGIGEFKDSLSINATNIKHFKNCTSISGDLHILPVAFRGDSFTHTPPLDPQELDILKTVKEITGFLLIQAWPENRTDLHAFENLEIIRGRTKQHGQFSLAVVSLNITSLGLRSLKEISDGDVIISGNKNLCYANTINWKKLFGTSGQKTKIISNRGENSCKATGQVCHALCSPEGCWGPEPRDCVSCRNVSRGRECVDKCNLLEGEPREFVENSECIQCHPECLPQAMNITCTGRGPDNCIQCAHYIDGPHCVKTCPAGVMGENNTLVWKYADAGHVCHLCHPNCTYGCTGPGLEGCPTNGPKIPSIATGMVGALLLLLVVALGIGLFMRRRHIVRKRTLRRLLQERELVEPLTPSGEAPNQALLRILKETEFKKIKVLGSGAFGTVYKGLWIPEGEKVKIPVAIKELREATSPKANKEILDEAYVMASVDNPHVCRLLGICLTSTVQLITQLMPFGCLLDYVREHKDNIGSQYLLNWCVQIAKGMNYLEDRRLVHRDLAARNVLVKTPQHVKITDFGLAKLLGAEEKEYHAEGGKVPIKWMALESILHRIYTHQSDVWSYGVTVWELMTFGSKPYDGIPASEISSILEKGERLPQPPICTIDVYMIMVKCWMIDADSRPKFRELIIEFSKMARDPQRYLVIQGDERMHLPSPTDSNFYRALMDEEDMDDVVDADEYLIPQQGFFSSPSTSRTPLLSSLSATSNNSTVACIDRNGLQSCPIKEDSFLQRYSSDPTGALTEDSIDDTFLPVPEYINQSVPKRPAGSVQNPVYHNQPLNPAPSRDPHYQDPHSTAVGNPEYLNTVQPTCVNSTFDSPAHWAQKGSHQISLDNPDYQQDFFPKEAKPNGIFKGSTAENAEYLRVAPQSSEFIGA
In test [15] the test system is RAS-3T3. As to the kind of experiment: Inhibition of MEK-mediated ERK1/2 phosphorylation in mouse RAS-3T3 cells at 40 uM by ELISA. The class given is cell-based. The procedure, abridged:
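RAS-3T3 cells were pre-starved overnight in 2% FBS, then treated with compound in 10% FBS medium for 4 h. Lysates were assayed with a pERK1/2-specific sandwich ELISA and absorbance read at 405 nm. Untreated cells were controls.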
(In general: ELISA stands for enzyme-linked immunosorbent assay.)

In test [16] the target is Platelet-derived growth factor receptor beta (Homo sapiens) (UniProt P09619). The test is described as follows: Inhibition of PDGFRbeta (unknown origin) at 10 uM. The procedure, abridged:
as §2

Test [17] addresses Serine/threonine-protein kinase pim-1 (Homo sapiens) (UniProt P11309). As to the kind of experiment: Inhibition of PIM1 (unknown origin) at 10 uM. The procedure, abridged:
as §2

The target of test [18] is Vascular endothelial growth factor receptor 2 (Homo sapiens) (UniProt P35968). As to the kind of experiment: Inhibition of KDR (unknown origin) at 10 uM. The procedure, abridged: as §2
The target in test [19] is ALK tyrosine kinase receptor (Homo sapiens) (UniProt Q9UM73). The test is described as follows: Inhibition of ALK (unknown origin) at 10 uM. In outline:
as §2

Active and inactive are the calls of the source. No cut-off for these calls is given here.

Mitogen-activated protein kinase 3 (Homo sapiens), sequence (P27361 whole entry): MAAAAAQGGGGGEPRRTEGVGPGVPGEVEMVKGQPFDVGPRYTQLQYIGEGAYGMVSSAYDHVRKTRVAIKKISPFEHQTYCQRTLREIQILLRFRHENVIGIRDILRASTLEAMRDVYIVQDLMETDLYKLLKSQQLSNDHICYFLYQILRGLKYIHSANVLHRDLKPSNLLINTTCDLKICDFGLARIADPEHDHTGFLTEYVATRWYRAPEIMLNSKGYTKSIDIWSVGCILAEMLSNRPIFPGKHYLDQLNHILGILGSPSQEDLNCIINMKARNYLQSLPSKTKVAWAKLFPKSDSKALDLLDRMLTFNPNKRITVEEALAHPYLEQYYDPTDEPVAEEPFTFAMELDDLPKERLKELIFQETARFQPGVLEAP
Serine/threonine-protein kinase pim-1 (Homo sapiens), sequence (P11309 whole entry, looked up): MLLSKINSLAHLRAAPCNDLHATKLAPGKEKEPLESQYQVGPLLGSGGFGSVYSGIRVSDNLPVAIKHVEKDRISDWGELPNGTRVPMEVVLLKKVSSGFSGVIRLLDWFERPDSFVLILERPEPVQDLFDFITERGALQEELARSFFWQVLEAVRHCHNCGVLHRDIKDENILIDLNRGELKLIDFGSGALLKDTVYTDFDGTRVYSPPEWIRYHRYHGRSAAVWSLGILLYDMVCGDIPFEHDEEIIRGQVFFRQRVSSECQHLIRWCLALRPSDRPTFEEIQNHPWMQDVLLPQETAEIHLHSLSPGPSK
Receptor-type tyrosine-protein kinase FLT3 (Homo sapiens), sequence (P36888 whole entry): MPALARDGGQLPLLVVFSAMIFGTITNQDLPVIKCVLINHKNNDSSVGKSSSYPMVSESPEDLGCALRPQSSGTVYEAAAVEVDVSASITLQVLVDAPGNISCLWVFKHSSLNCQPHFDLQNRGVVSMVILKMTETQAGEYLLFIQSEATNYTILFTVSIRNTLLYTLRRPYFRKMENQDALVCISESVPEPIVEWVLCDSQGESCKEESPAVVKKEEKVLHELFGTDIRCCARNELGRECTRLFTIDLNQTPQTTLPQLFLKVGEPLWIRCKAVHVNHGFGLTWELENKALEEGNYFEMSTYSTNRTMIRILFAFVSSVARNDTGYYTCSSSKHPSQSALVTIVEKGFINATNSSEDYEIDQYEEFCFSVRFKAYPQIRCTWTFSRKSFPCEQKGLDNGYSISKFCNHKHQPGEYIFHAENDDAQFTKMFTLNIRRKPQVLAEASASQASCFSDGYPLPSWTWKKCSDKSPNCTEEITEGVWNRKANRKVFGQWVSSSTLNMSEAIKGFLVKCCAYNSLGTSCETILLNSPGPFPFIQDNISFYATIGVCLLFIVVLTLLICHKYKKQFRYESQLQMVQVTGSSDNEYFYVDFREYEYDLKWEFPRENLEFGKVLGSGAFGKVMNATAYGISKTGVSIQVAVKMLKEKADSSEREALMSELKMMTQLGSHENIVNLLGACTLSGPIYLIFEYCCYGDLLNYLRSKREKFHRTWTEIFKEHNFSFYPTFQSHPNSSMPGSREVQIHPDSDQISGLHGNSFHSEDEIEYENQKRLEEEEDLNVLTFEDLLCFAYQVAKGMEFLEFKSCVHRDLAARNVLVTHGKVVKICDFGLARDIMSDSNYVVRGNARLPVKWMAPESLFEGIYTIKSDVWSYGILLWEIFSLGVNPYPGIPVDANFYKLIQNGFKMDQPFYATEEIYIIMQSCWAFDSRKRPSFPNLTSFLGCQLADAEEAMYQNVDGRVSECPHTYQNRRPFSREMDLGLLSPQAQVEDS
Platelet-derived growth factor receptor beta (Homo sapiens), sequence (P09619 whole entry): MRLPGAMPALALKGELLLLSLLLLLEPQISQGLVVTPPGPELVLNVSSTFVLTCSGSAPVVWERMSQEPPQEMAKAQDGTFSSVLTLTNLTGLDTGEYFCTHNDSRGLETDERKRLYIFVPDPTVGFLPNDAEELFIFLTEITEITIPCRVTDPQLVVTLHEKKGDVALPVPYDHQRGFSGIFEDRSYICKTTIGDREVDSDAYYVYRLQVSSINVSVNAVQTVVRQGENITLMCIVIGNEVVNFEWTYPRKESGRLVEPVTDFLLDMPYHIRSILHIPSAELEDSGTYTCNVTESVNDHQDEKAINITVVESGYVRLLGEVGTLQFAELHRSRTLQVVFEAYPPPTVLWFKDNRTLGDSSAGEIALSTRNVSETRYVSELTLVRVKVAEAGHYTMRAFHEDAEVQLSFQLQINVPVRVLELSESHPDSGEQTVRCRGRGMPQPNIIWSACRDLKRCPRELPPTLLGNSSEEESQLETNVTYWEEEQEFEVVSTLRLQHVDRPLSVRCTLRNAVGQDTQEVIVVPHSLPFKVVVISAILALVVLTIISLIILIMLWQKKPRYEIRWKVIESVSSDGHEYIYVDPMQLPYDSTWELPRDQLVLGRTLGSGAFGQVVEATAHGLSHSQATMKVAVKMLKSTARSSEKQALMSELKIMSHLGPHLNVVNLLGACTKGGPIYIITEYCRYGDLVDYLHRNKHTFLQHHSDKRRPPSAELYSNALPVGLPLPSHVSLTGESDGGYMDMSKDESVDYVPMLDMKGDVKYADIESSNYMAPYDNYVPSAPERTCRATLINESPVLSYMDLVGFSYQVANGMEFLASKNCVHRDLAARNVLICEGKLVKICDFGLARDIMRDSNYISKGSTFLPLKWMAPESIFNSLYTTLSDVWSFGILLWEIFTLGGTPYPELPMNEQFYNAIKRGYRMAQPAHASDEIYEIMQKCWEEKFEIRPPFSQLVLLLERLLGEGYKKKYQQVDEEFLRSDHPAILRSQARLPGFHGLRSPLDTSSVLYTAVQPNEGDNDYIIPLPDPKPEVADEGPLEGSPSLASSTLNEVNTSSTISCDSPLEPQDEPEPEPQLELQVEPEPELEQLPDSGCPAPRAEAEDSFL
Tyrosine-protein kinase BTK (Homo sapiens), sequence (Q06187 whole entry): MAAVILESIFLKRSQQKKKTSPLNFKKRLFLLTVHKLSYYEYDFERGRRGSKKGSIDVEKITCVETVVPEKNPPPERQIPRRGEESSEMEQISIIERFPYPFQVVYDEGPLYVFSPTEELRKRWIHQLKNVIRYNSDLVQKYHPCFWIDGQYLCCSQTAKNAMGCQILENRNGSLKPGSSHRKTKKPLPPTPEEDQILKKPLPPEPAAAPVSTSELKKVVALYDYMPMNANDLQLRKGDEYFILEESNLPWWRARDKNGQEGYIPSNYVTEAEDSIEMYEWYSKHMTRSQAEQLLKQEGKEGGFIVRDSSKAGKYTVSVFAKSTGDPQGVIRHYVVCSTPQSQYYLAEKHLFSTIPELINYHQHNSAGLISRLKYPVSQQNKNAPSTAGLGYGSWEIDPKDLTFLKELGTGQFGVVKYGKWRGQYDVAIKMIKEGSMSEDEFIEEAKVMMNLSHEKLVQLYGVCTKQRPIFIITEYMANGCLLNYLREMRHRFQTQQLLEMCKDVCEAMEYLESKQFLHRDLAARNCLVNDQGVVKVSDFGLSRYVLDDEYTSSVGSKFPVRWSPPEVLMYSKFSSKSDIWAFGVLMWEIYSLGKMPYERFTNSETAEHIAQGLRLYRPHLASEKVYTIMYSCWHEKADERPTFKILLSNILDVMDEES

Take `CCCCCCCCC[C@@H](NC(=O)CNC(=O)OCc1ccccc1)C(=O)NCc1ccc(OC)cc1`: the inhibition entry in the test listed under Homo sapiens was “Active”.
The same measure, in the same setting: under `CCCCCCCCC[C@H](NC(=O)CNC(=O)OCc1ccccc1)C(=O)NCc1ccc(OC)cc1` stands “Active”.
For the compound `CCCCCCCCCC(NC(=O)[C@H](CC(C)C)NC(=O)OCc1ccccc1)C(=O)NCc1ccc(OC)cc1` (mixture of isomers), the IC50 is > 200 µM with NIH3T3 and 50 µM in test [1].
For the compound `CCCCCCCCCC(NC(=O)[C@H](Cc1ccccc1)NC(=O)OCc1ccccc1)C(=O)NCc1ccc(OC)cc1` (mixture of isomers), the IC50 in the test on NIH3T3 is > 200 µM; in test [1] it was 68 µM.
With `CCCCCCCCCC(NC(=O)[C@H](C)NC(=O)OCc1ccccc1)C(=O)NCc1ccc(OC)cc1` (mixture of isomers), the IC50 with NIH3T3 was found to be 150 µM; in test [1], 55 µM.
On the same counts, the results for `CCCCCCCCCC(C(=O)NCc1ccc(OC)cc1)N(C)C(=O)CNC(=O)OCc1ccccc1` (racemic) are 30 µM and 30 µM.
For the compound `CCCCCCCC(NC(=O)CNC(=O)OCc1ccccc1)C(=O)NC1CCCCC1` (racemic), the results for the half-maximal inhibitory concentration (IC50) (in the test with NIH3T3; in [1]) were 40 µM and 30 µM, respectively.
The corresponding values for `CCCCCCCC(NC(=O)CNC(=O)OCc1ccccc1)C(=O)NCc1ccccc1` (racemic) are 38 µM and 33 µM.
For `CCCCCCCC(NC(=O)CNC(=O)OCc1ccccc1)C(=O)NCCc1ccccc1` (racemic), the results for the half-maximal inhibitory concentration (IC50) (with NIH3T3; in test [1]) were 33 µM and 20 µM, respectively.
On the same counts, the results for `CCCCCCCC(NC(=O)CNC(=O)OCc1ccccc1)C(=O)NCc1ccc(OC)cc1` (racemic) are 40 µM and 40 µM.
The corresponding values for `CCCCCCCC(NC(=O)CNC(=O)OCc1ccccc1)C(=O)NCc1ccc(OC)cc1OC` (racemic) are 50 µM and 40 µM.
On the same counts, the results for `COc1ccc(CNC(=O)C(Cc2ccccc2)NC(=O)CNC(=O)OCc2ccccc2)cc1` (racemic) are > 100 µM and > 100 µM.
As to `COc1ccc(CNC(=O)C(Cc2ccc(OC)cc2)NC(=O)CNC(=O)OCc2ccccc2)cc1` (racemic), the IC50 (with NIH3T3; in test [1]) was > 100 µM in each case.
Consider `COc1ccc(CNC(=O)C(CCCCCNC(=O)OC(C)(C)C)NC(=O)CNC(=O)OCc2ccccc2)cc1` (racemic), for which the IC50 (in the test on NIH3T3; in test [1]) was > 100 µM in each case.
Take `COc1ccc(CNC(=O)C(NC(=O)CNC(=O)OCc2ccccc2)C2CCCCC2)cc1` (racemic): the IC50 is 50 µM in the test on NIH3T3 and 40 µM in test [1].
With `COc1ccc(CNC(=O)C(CC(C)C)NC(=O)CNC(=O)OCc2ccccc2)cc1` (racemic), the IC50 (in the test with NIH3T3; in test [1]) was > 100 µM in each case.
Regarding `CCCCCCCCCC(NC(=O)CNC(=O)OCc1ccccc1)C(=O)NCc1ccc(OC)cc1` (racemic), the values for the IC50 (in the test on NIH3T3; in test [1]) were 55 µM and 19 µM, respectively. The inhibition entry in the test listed under Homo sapiens was “Dose-dependent effect”.
As for `CCCCCCCCCC(NC(=O)CNC(=O)OCc1ccccc1)C(=O)NCCc1ccccc1` (racemic), the inhibition entry in test [2], in test [4], in test [5], in [7], in [8] and in test [9] was “inactive” in each case. Also, the inhibition entry (in the test with RAS-3T3 [11]; in test [12]; in [13]; in test [14]; in [16]; in [17]) was “inactive” in each case. The inhibition result in test [18] and in [19] was “inactive” throughout. The inhibition result (with RAS-3T3 [3]; in test [6]) was “Active” throughout. In addition, the inhibition result in test [10] is “Dose-dependent effect”; with RAS-3T3 [15] it was 90%.

As usually defined, the inhibition is how much of the control response was suppressed. As usually defined, the IC50 is the concentration needed to halve the response being measured. Higher therefore signals lower potency.

The values above are taken from ChEMBL document CHEMBL3112533, “Synthesis of novel, peptidic kinase inhibitors with cytostatic/cytotoxic activity” (Bioorg Med Chem, 2014).
